Measurements published in ChEMBL document CHEMBL1137336, “Structure-function correlation of chloroquine and analogues as transgene expression enhancers in nonviral gene delivery” (J Med Chem, 2006).
The source made the active and inactive calls. The rule behind the calls is not given here.

Key:
HepG2 [1] = assay: Transfection of CDP/plasmid pGL3-CV in HepG2 cells at 150 uM after 48 hrs by luciferase assay; format: functional, Homo sapiens
Procedure, shortened: (§1)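 Cells plated at 5 × 10⁴/well 24 h ahead and rinsed with PBS. CDP/pGL3-CV polyplexes (1 µg DNA, charge ratio 5 +/-) applied in Opti-MEM with compound for 4 h at 37 °C, 5% CO₂, then medium replaced. After another 44 h, lysates assayed for luciferase in duplicate, expressed as RLU/mg protein. Viability taken as total lysate protein by modified Lowry (DC) assay, normalized to cells transfected with naked DNA.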

Nucleic Acid [2] = assay: Transcription of plasmid pGL3-CV upto 2.5 mM relative to control; format: nucleic-acid assay
HepG2 [3] = assay: Viability of human HepG2 cells at 150 uM; format: functional; procedure, shortened: as §1
HepG2 [4] = assay: Transfection of CDP/plasmid pGL3-CV in HepG2 cells at 100 uM after 48 hrs by luciferase assay; format: functional, Homo sapiens; procedure, shortened: as §1
HepG2 [5] = assay: Viability of human HepG2 cells at 100 uM; format: functional; procedure, shortened: as §1
HepG2 [6] = assay: Transfection of CDP/plasmid pGL3-CV in HepG2 cells at 20 uM after 48 hrs by luciferase assay; format: functional, Homo sapiens; procedure, shortened: as §1
HepG2 [7] = assay: Viability of human HepG2 cells at 20 uM; format: functional; procedure, shortened: as §1
HepG2 [8] = assay: Transfection of CDP/plasmid pGL3-CV in HepG2 cells at 200 uM after 48 hrs by luciferase assay; format: functional, Homo sapiens; procedure, shortened: as §1
HepG2 [9] = assay: Viability of human HepG2 cells at 200 uM; format: functional; procedure, shortened: as §1
HepG2 [10] = assay: Uptake of CDP/plasmid pGL3-CV polyplexes in HepG2 cells after 30 mins; format: ADME, cell-based; conditions: human, hepg2, 0.5 h
HeLa [11] = assay: Viability of human HeLa cells at 200 uM; format: functional; procedure, shortened: as §1
HeLa [12] = assay: Transfection of CDP/plasmid pGL3-CV in HeLa cells at 200 uM after 48 hrs by luciferase assay; format: functional, Homo sapiens; procedure, shortened: as §1
HepG2 [13] = assay: Uptake of CDP/plasmid pGL3-CV polyplexes in HepG2 cells after 2 hrs; format: ADME, cell-based; conditions: human, hepg2, 2 h
HepG2 [14] = assay: Uptake in human HepG2 cells after 4 hrs in presence of CDP/plasmid pGL3-CV polyplexes; format: ADME, cell-based; conditions: hepg2, 4 h
Procedure, shortened: (§2)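 HepG2 cells (2 × 10⁶) incubated at 37 °C in Opti-MEM (pH 7.4) with 100 µM compound, with or without CDP/pDNA (20 nmol/3 pmol). At set times, washed with cold PBS with and then without compound, lysed, and diluted in 0.1 N NaOH. Fluorescence read at ex 360/em 465 nm, converted by standard curve, and cellular concentration calculated assuming a cell volume of 3 × 10⁻⁶ µL.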

Nucleic Acid [15] = assay: Exclusion of picogreen dye from plasmid pGL3-CV at 4 mM; format: nucleic-acid assay
Procedure, shortened: (§3)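 CDP/pGL3-CV polyplexes diluted 2.5× in water, then mixed 1:1 with compound at twice the final concentration. Incubated 5 min at room temperature, then combined with an equal volume of PicoGreen diluted 200× in 10 mM HEPES. Fluorescence read at ex 488/em 535 nm; exclusion taken as loss of dye fluorescence.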

HepG2 [16] = assay: Uptake in human HepG2 cells at 100 uM after 30 mins; format: ADME, cell-based; conditions: hepg2, 0.5 h; procedure, shortened: as §2
Nucleic Acid [17] = assay: Displacement of plasmid pGL3-CV from CDP/plasmid pGL3-CV polyplexes at 500 uM; format: nucleic-acid assay
Procedure, shortened: (§4)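 pGL3-CV (2 µg, 0.6 pmol) complexed with CDP (24 µg, 4 nmol), diluted in PBS and held 30 min at 25 °C. Mixed with compound for a further 30 min at 25 °C, then passed through a 100 nm membrane presoaked with matching compound concentration. Free DNA in filtrate measured by DAPI fluorescence (ex 350/em 465 nm). % released = (If−I0)/(It−I0)×100.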

Nucleic Acid [18] = assay: Binding affinity to plasmid pGL3-CV assessed as retardation of movement in gel at 10 mM; format: nucleic-acid assay
Procedure, shortened: (§5)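 pGL3-CV plasmid mixed with compound across 0.1-10 mM, each solution held ~10 min, then loading buffer and Borax buffer (0.025 M, pH 8.4) added. Run on 0.5% agarose gel containing ethidium bromide in TAE (40 mM Tris-acetate, 1 mM EDTA). Mobility compared with untreated plasmid.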

Nucleic Acid [19] = assay: Displacement of plasmid pGL3-CV from CDP/plasmid pGL3-CV polyplexes at 20 mM; format: nucleic-acid assay; procedure, shortened: as §4
Nucleic Acid [20] = assay: Exclusion of picogreen dye from plasmid pGL3-CV at 1 mM; format: nucleic-acid assay; procedure, shortened: as §3
Nucleic Acid [21] = assay: Exclusion of picogreen dye from plasmid pGL3-CV at 0.5 mM; format: nucleic-acid assay; procedure, shortened: as §3
Nucleic Acid [22] = assay: Binding affinity to plasmid pGL3-CV assessed as retardation of movement in gel at 100 uM; format: nucleic-acid assay; procedure, shortened: as §5
HepG2 [23] = assay: Uptake in human HepG2 cells at 100 uM after 4 hrs; format: ADME, cell-based; conditions: hepg2, 4 h; procedure, shortened: as §2
Nucleic Acid [24] = assay: Binding affinity to plasmid pGL3-CV assessed as retardation of movement in gel at 1 mM; format: nucleic-acid assay; procedure, shortened: as §5
Nucleic Acid [25] = assay: Displacement of plasmid pGL3-CV from CDP/plasmid pGL3-CV polyplexes at 5 to 20 mM; format: nucleic-acid assay; procedure, shortened: as §4
Nucleic Acid [26] = assay: Displacement of plasmid pGL3-CV from CDP/plasmid pGL3-CV polyplexes at 2.5 mM; format: nucleic-acid assay; procedure, shortened: as §4

Activity (Nucleic Acid [2]) [%]	Compound	Activity (HepG2 [1]) [RLU/mg]	Activity (HepG2 [3]) [%]	Activity (HepG2 [8]) [RLU/mg]	Activity (HepG2 [9]) [%]	Activity (HeLa [11]) [%]	Activity (HeLa [12]) [RLU/mg]	also measured
75	CN(C)CCNc1ccnc2cc(Cl)ccc12	25000000	64	–	–	–	–	–
75	CC(Nc1ccnc2cc(Cl)ccc12)C(=O)O (configuration not stated)	4300000	84	–	–	–	–	–
75	NCCCN1CCN(CCCNc2ccnc3cc(Cl)ccc23)CC1	–	–	–	–	–	–	Activity (HepG2 [4]): 20000000 RLU/mg; Activity (HepG2 [5]): 74%
75	NCCN(CCN)CCNc1ccnc2cc(Cl)ccc12	25000000	83	–	–	–	–	–
–	CCN(CC)CCCC(C)Nc1c2ccc(Cl)cc2nc2ccc(OC)cc12 (configuration not stated) [QUINACRINE]	–	–	–	–	–	–	Activity (HepG2 [6]): 25000000 RLU/mg; Activity (HepG2 [7]): 57%
–	CCN(CC)CCCC(C)Nc1ccncc1 (configuration not stated)	–	–	6400000	85	101	82000	Activity (HepG2 [10]): 12.8%; Activity (HepG2 [13]): 76.2%
75	CCN(CC)CCCC(C)Nc1ccnc2cc(C(F)(F)F)ccc12 (configuration not stated)	–	–	170000000	61	83	6700000	Drug uptake (HepG2 [14]): 13 mM; Activity (Nucleic Acid [15]): 100%; Drug uptake (HepG2 [16]): 11 mM; Activity (Nucleic Acid [17]): 40%; Activity (Nucleic Acid [18]): Active; Activity (Nucleic Acid [19]): 70%; Activity (Nucleic Acid [20]): 30%; Activity (Nucleic Acid [21]): 30%
75	CCN(CC)CCCC(C)Nc1ccnc2cc(Cl)ccc12 (configuration not stated) [CHLOROQUINE]	–	–	16000000	60	82	4300000	Drug uptake (HepG2 [14]): 13 mM; Activity (Nucleic Acid [22]): inactive; Activity (HepG2 [10]): 11.9%; Activity (Nucleic Acid [17]): 10%; Drug uptake (HepG2 [23]): 12 mM; Activity (Nucleic Acid [19]): 50%; Activity (Nucleic Acid [20]): 23%; Activity (Nucleic Acid [21]): 23%; Activity (Nucleic Acid [24]): inactive; Activity (HepG2 [13]): 67.7%
75	CCN(CC)CCCC(C)Nc1ccnc2ccccc12 (configuration not stated)	–	–	2700000	100	–	–	Drug uptake (HepG2 [14]): 2 mM; Activity (HepG2 [10]): 18.8%; Activity (Nucleic Acid [25]): 10%; Activity (Nucleic Acid [26]): < 3%; Activity (HepG2 [13]): 75.5%
75	CCN(CC)CCOc1ccnc2cc(Cl)ccc12	–	–	–	–	92	230000	Activity (Nucleic Acid [20]): 17%; Activity (Nucleic Acid [21]): 17%
75	CC(C)NCCNCCNc1ccnc2cc(Cl)ccc12	–	–	22000000	74	–	–	–
75	CC(C)CCCC(C)Nc1ccnc2cc(Cl)ccc12 (configuration not stated)	4700000	89	–	–	–	–	–
